# Assay results gathered from unrelated publications.
# Protocols differ between the studies behind these lines.
# EAPA: Endothiapepsin (EAPA, Cryphonectria parasitica, UniProt P11838)
# Trypanothione synthetase: Trypanothione synthetase (Trypanosoma cruzi, UniProt Q9GT49)
# Tmem97: Sigma intracellular receptor 2 (Tmem97, Rattus norvegicus, UniProt Q5U3Y7)
# MTNR1A: Melatonin receptor type 1A (MTNR1A, Homo sapiens, UniProt P48039)
# TACR1: Substance-P receptor (TACR1, Homo sapiens, UniProt P25103)
# HTR2C: 5-hydroxytryptamine receptor 2C (HTR2C, Homo sapiens, UniProt P28335)
SMILES,target,effect on,mode,method,concentration,pH,inhibition
NNC(COCc1ccccc1)c1nnnn1Cc1ccc2c(c1)OCO2 (centres unmarked),EAPA,enzyme activity,inhibitor,,200 µM,,48.3%
CN(C)C(=O)CN1C(=O)Cc2c([nH]c3ccc(Br)cc23)-c2ccc(Cl)cc21,Trypanothione synthetase,enzyme activity,inhibitor,absorbance,30 µM,,14.9%
CNC(=O)[C@@]12C[C@@H]1[C@@H](n1cnc3c(NC)nc(C#Cc4ccc(Cl)s4)nc31)[C@H](O)[C@@H]2O,Tmem97,ligand displacement,,radioligand,10 µM,,60 to 70%
CCN(Cc1ccccc1C(F)(F)F)C(=O)C1CCN(S(=O)(=O)c2ccc3[nH]ncc3c2)CC1,MTNR1A,ligand displacement,,radioligand,10 µM,,34%
NNC(c1nnnn1CC(c1ccccc1)c1ccccc1)C1CCCCC1 (centres unmarked),EAPA,enzyme activity,inhibitor,,200 µM,,71.3%
CS(=O)(=O)O.c1cc2c(cc1C1CCCCC1)c1c3n2CCNC3CCC1 (centres unmarked),Trypanothione synthetase,enzyme activity,inhibitor,absorbance,25 µM,,28.9%
O=C(CN1C(=O)Cc2c([nH]c3ccc(Br)cc23)-c2ccc(Cl)cc21)NCCN1CCNCC1,Trypanothione synthetase,enzyme activity,inhibitor,absorbance,30 µM,,7.9%
O=C(O)c1ncccc1O,"Stromelysin-1 (MMP3, Homo sapiens, UniProt P08254)",enzyme activity,inhibitor,,1 mM,pH 6,~50%
COc1cc(NC(C)=O)c(Cl)cc1C(=O)Nc1nccs1,"B2 bradykinin receptor (BDKRB2, Homo sapiens, UniProt P30411)",cell-free assay,,,10 µM,,-21.3%
CC(C)(C)NC(=O)CN1C(=O)Cc2c([nH]c3ccc(Br)cc23)-c2ccc(Cl)cc21,Trypanothione synthetase,enzyme activity,inhibitor,absorbance,30 µM,,5.8%
O=C(Nc1ccc(S(=O)(=O)N2CCC(Cl)CC2)cc1)c1ccc([N+](=O)[O-])o1,TACR1,ligand displacement,,radioligand,10 µM,,3%
O=C1N=C(N2CCCCN2)S/C1=C\c1ccc(F)cc1O,MTNR1A,ligand displacement,,radioligand,10 µM,,< 10%
NNC(CCc1ccccc1)c1nnnn1CC(=O)NCc1cccs1 (centres unmarked),EAPA,enzyme activity,inhibitor,,200 µM,,39.1%
CC1CNc2c(cccc2S(=O)(=O)N[C@@H](CCCNC(=N)N)C(=O)N2CC[C@@H](C)C[C@@H]2C(=O)O)C1 (some centres unmarked),"Prothrombin (F2, Bos taurus, UniProt P00735)",enzyme activity,inhibitor,fluorescence,0.1 µg/mL,,94%
CN1CC(Oc2cnc(C#N)cc2-c2ccn3nc(NC(=O)C4CC4)cc3c2)C1,"MAPK/MAK/MRK overlapping kinase (MOK, Homo sapiens, UniProt Q9UQ07)",enzyme activity,inhibitor,,1 µM,,15%
CCCNc1nc2ccccc2n1Cc1ccc(Cl)cc1,HTR2C,ligand displacement,,radioligand,10 µM,,80%
NNC(CCc1ccccc1)c1nnnn1Cc1ccc2c(c1)OCO2 (centres unmarked),EAPA,enzyme activity,inhibitor,,200 µM,,36.3%
O=C(c1ccc(F)cc1)N(Cc1ccccc1)C1CCCCC1,"B1 bradykinin receptor (BDKRB1, Homo sapiens, UniProt P46663)",cell-free assay,,,10 µM,,-7%
C#CCOCCOCCOc1ccc2c3c1C1CCCC1N3CCNC2 (racemic),HTR2C,ligand displacement,,radioligand,10 µM,,100%
N#Cc1cc(Cn2c(N3CCCC3)nc3ccccc32)ccc1F,HTR2C,ligand displacement,,radioligand,10 µM,,14.4%
CC(C)(C)OC(=O)CN1C(=O)Cc2c([nH]c3ccc(Br)cc23)-c2ccc(Cl)cc21,Trypanothione synthetase,enzyme activity,inhibitor,absorbance,30 µM,,10.3%
NNC(CCc1ccccc1)c1nnnn1Cc1ccc2c(c1)OCCO2 (centres unmarked),EAPA,enzyme activity,inhibitor,,200 µM,,42.5%
Oc1cccc(Nc2nc(-c3ccc(F)cc3F)cs2)c1,TACR1,cell-free assay,,,10 µM,,30%
COc1cc2c(cc1OC)CN(C(C)CCc1ccc(O)cc1)CC2 (centres unmarked),Tmem97,ligand displacement,,radioligand,0.1 µM,,94%
O=C(COc1ccc(Cl)cc1Cl)N/N=C/c1c[nH]c2ccccc12,"1-deoxy-D-xylulose-5-phosphate synthase (dxs, Deinococcus radiodurans, UniProt Q9RUB5)",enzyme activity,inhibitor,,200 µM,,45.3%
O=C(c1ccc(Cl)cc1)N(Cc1ccccc1)C1CCCCC1,TACR1,cell-free assay,,,10 µM,,15.1%
CNC(=O)c1cc(Oc2ccc(NC(=O)Nc3ccc(Cl)c(C(F)(F)F)c3)cc2)ccn1,"Serine/threonine-protein kinase SIK1 (SIK1, Homo sapiens, UniProt P57059)",enzyme activity,inhibitor,,0.3 µM,,4%
O=C(CN1C(=O)Cc2c([nH]c3ccc(Br)cc23)-c2ccc(Cl)cc21)NCCN1CCCCC1,Trypanothione synthetase,enzyme activity,inhibitor,absorbance,30 µM,,21.4%
CN(C)C1CCN(CC#Cc2nn(C3CCCC3)c3nc(NCc4ccccc4)ncc23)C1 (centres unmarked),"Rho-associated protein kinase 1 (ROCK1, Homo sapiens, UniProt Q13464)",enzyme activity,inhibitor,FRET,10 µM,,-4%
O=C(CN1C(=O)Cc2c([nH]c3ccc(Br)cc23)-c2ccc(Cl)cc21)Nc1ncco1,Trypanothione synthetase,enzyme activity,inhibitor,absorbance,30 µM,,6.9%
Ic1cccc2cnccc12,"Poly [ADP-ribose] polymerase tankyrase-2 (TNKS2, Homo sapiens, UniProt Q9H2K2)",enzyme activity,inhibitor,,10 µM,,12%
CCN(CC)CCNC(=O)CN1C(=O)Cc2c([nH]c3ccc(Br)cc23)-c2ccc(Cl)cc21,Trypanothione synthetase,enzyme activity,inhibitor,absorbance,30 µM,,17.1%
CN(Cc1ccc(NC(=O)C2=Cc3cc(-c4ccc(OCCCCCF)cc4)ccc3CCC2)cc1)C1CCOCC1,Tmem97,ligand displacement,,radioligand,10 µM,,7%
CC(Cc1ccc(C(C)(C)C)cc1)C(NN)c1nnnn1Cc1ccc2c(c1)OCO2 (centres unmarked),EAPA,enzyme activity,inhibitor,,200 µM,,95.3%
NCCNC(=O)CN1C(=O)Cc2c([nH]c3ccc(Br)cc23)-c2ccc(Cl)cc21,Trypanothione synthetase,enzyme activity,inhibitor,absorbance,30 µM,,26.3%
